ChEMBL document CHEMBL1126868, “Inhibitors of blood platelet cAMP phosphodiesterase. 4. Structural variation of the side-chain terminus of water-soluble 1,3-dihydro-2H-imidazo[4,5-b]quinolin-2-one derivatives” (J Med Chem, 1993)

Tests used:
[1] = Aqueous solubility; format: physicochemical; details: read-out: S
In short: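 A 10-mg sample was placed in 0.5 mL water and diluted stepwise up to 10 mL, or until it dissolved. Solubility is reported in mg/mL.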

Homo sapiens [2] = organism: Homo sapiens; assay: Inhibition of human platelet aggregation induced by ADP after 3 min incubation with platelet rich plasma; format: functional; details: 0.05 h
In short: (§1)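 Human platelet-rich plasma was preincubated with drug for 3 min (standard) or 15 min, then aggregation was induced with 5.86 μM ADP. Aggregation at a range of drug concentrations was compared with vehicle-treated controls, and IC50 was taken from dose-response curves. Values are single, duplicate or triplicate (with SD) determinations.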

[3] = half-life (t1/2 min); format: ADME
In short: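 Same monkey liver S-9 incubation (37 °C, final drug 1 or 10 μg/mL, triplicate). Aliquots taken at 0, 15, 30, 60, 90 and 120 min, quenched with MeOH and analysed for parent by fluorescence HPLC peak height. Half-life = ln 2 divided by the slope of a least-squares linear regression of peak height against time.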

Homo sapiens [4] = organism: Homo sapiens; assay: Inhibition of human platelet aggregation induced by ADP after 15 min incubation with platelet rich plasma; format: functional; details: 0.25 h; in short: as §1
[5] = % metabolized in monkey S-9 after 2 hours (10 ug/ml); format: ADME; details: simiiformes, monkey S-9 fraction; read-out: Activity
In short: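 Monkey liver homogenised at 0 °C in 3 volumes isotonic KCl (0.05 M phosphate, pH 7.4), spun 9000g 30 min to give S-9. Triplicate incubations at 37 °C for 2 h with cofactor mix (glucose-6-phosphate, NADP, nicotinamide, MgCl2), final drug 1 or 10 μg/mL. Parent measured by fluorescence HPLC after MeOH protein precipitation; % metabolized = 100% minus % remaining at 2 h versus t=0.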

Phosphodiesterase 3 = Phosphodiesterase 3 (Homo sapiens, UniProt Q14432+Q13370); assay: Inhibition of human platelet aggregation cAMP PDE in vitro; format: functional
In short: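 Human platelet cAMP PDE assay run as in an earlier protocol, except that the [3H]adenosine product was resolved on DEAE Sephadex. Values are means of duplicate (deviation under 50% of mean) or triplicate determinations.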

Row | SMILES | solubility [1] [µg/mL] | IC50 (Homo sapiens [2]) [nM] | half-life [3] [h] | IC50 (Homo sapiens [4]) [nM] | metabolised at 2 h, 10 ug/ml [5] [%] | IC50 (Phosphodiesterase 3) [nM]
1 | Cl.Oc1nc2cc3cc(OCCCc4nnnn4C4CCN(CC5CCCCO5)CC4)ccc3[nH]c-2n1 (stereo not given) | > 10000 | 71 |  |  |  | 
2 | CCC(CC)CN1CCN(C(=O)NCCCOc2ccc3[nH]c4nc(O)nc-4cc3c2)CC1.Cl | > 20000 | 42 | 2.68 | 7 | 37.3 | 1.25
3 | Cl.Oc1nc2cc3cc(OCCCCc4nnnn4C4CCN(CC5CCCCC5)CC4)ccc3[nH]c-2n1 | > 5000 | 20 |  |  |  | 
4 | CCC(CC)CN1CCC(n2nnnc2CCCCOc2ccc3[nH]c4nc(O)nc-4cc3c2)CC1.Cl | > 5000 | 12 |  |  |  | 
5 | CCOC(=O)N1CCC(n2nnnc2CCCCOc2ccc3[nH]c4nc(O)nc-4cc3c2)CC1 | < 1000 | 100 |  |  |  | 
6 | CCCC(CCC)CN1CCN(C(=O)NCCCOc2ccc3[nH]c4nc(O)nc-4cc3c2)CC1.Cl | 500 | 130 |  |  |  | 
7 | Cl.Oc1nc2cc3cc(OCCCc4nnnn4C4CCNCC4)ccc3[nH]c-2n1 | > 20000 | 11600 |  |  |  | 
8 | COc1ccc(CN2CCN(S(=O)(=O)CCCOc3ccc4[nH]c5nc(O)nc-5cc4c3)CC2)cc1.Cl | > 20000 | 460 |  |  |  | 
9 | Cl.O=S(=O)(CCCCOc1ccc2[nH]c3nc(O)nc-3cc2c1)C1CCN(Cc2ccc(F)cc2)CC1 | 2000 | 67 |  |  |  | 
10 | Cl.O=C(NCCCOc1ccc2[nH]c3nc(O)nc-3cc2c1)N1CCN(CC2CCCCCC2)CC1 | 2000 | 54 |  |  |  | 
11 | Cl.O=C(NCCCOc1ccc2[nH]c3nc(O)nc-3cc2c1)N1CCN(Cc2ccccc2)CC1 | > 20000 | 310 | 2.17 | 50 | 46.8 | 1.11
12 | CCC(CC)CN1CCC(S(=O)(=O)CCCCOc2ccc3[nH]c4nc(O)nc-4cc3c2)CC1.Cl | 5000 | 21 |  |  |  | 
13 | CCC(CC)CN1CCN(S(=O)(=O)CCCOc2ccc3[nH]c4nc(O)nc-4cc3c2)CC1.Cl | > 10000 | 160 | 2.87 | 40 | 38.8 | 5.14
14 | Cl.O=C(NCCCOc1ccc2[nH]c3nc(O)nc-3cc2c1)N1CCN(c2ccccn2)CC1 | 500 | 690 |  |  |  | 
15 | Cl.O=C(NCCCOc1ccc2[nH]c3nc(O)nc-3cc2c1)N1CCN(CC2CCCC2)CC1 | 700 | 94 |  |  |  | 
16 | CC(C)CN1CCC(n2nnnc2CCCCOc2ccc3[nH]c4nc(O)nc-4cc3c2)CC1.Cl | > 10000 | 9 |  |  |  | 
17 | Cl.Oc1nc2cc3cc(OCCCCc4nnnn4C4CCN(Cc5ccccc5)CC4)ccc3[nH]c-2n1 | > 5000 | 31 |  |  |  | 
18 | Cl.O=S(=O)(CCCOc1ccc2[nH]c3nc(O)nc-3cc2c1)N1CCNCC1 | > 20000 | 15500 |  |  |  | 
19 | Cl.Oc1nc2cc3cc(OCCCc4nnnn4C4CCN(CC5CCCCCC5)CC4)ccc3[nH]c-2n1 | 1000 | 17 |  |  |  | 
20 | CCCC(CCC)CN1CCC(n2nnnc2CCCOc2ccc3[nH]c4nc(O)nc-4cc3c2)CC1.Cl | 2000 | 82 |  |  |  | 

Row | SMILES | solubility [1] [µg/mL] | IC50 (Homo sapiens [2]) [nM] | half-life [3] [h] | IC50 (Homo sapiens [4]) [nM] | metabolised at 2 h, 10 ug/ml [5] [%] | IC50 (Phosphodiesterase 3) [nM]
21 | Cl.O=C(NCCCOc1ccc2[nH]c3nc(O)nc-3cc2c1)N1CCN(CCc2ccccc2)CC1 | 250 | 300 |  |  |  | 
22 | Cl.O=C(NCCCOc1ccc2[nH]c3nc(O)nc-3cc2c1)N1CCN(CCC2CCCCC2)CC1 | 500 | 72 |  |  |  | 
23 | CCOC(=O)N1CCC(n2nnnc2CCCOc2ccc3[nH]c4nc(O)nc-4cc3c2)CC1 | < 1000 | 420 |  |  |  | 
24 | Cl.O=C(NCCCOc1ccc2[nH]c3nc(O)nc-3cc2c1)N1CCN(Cc2ccsc2)CC1 | 3000 | 280 |  |  |  | 
25 | Cl.O=S(=O)(CCCOc1ccc2[nH]c3nc(O)nc-3cc2c1)C1CCN(CC2CCCCO2)CC1 (stereo not given) | > 10000 | 34 |  |  |  | 
26 | Cl.O=S(=O)(CCCOc1ccc2[nH]c3nc(O)nc-3cc2c1)N1CCN(c2nc3ccccc3s2)CC1 | 1000 | 4880 |  |  |  | 
27 | Cl.Cl.O=C(NCCCOc1ccc2[nH]c3nc(O)nc-3cc2c1)N1CCN(Cc2ccc(Cl)cc2)CC1 | 200 | 290 |  |  |  | 
28 | Cl.O=S(=O)(CCCOc1ccc2[nH]c3nc(O)nc-3cc2c1)C1CCN(CCc2ccccc2)CC1 | < 5000 | 130 |  |  |  | 
29 | Cl.Oc1nc2cc3cc(OCCCc4nnnn4C4CCN(CCc5ccccc5)CC4)ccc3[nH]c-2n1 | < 5000 | 83 |  |  |  | 
30 | Cl.O=C(NCCCOc1ccc2[nH]c3nc(O)nc-3cc2c1)N1CCC(N2CCCCC2)CC1 | > 20000 | 9860 |  |  |  | 
31 | O=CN1CCN(S(=O)(=O)CCCOc2ccc3[nH]c4nc(O)nc-4cc3c2)CC1 | < 1000 | 13000 |  |  |  | 
32 | Cl.O=S(=O)(CCCOc1ccc2[nH]c3nc(O)nc-3cc2c1)N1CCN(c2nc3ccccc3o2)CC1 | > 20000 | 2410 |  |  |  | 
33 | Cl.O=S(=O)(CCCOc1ccc2[nH]c3nc(O)nc-3cc2c1)N1CCN(CCc2ccccc2)CC1 | < 10000 | 1040 |  |  |  | 
34 | Cl.O=C(NCCCOc1ccc2[nH]c3nc(O)nc-3cc2c1)N1CCN(CC2CCCCO2)CC1 (stereo not given) | > 20000 | 160 |  |  |  | 
35 | CC(C)CN1CCC(S(=O)(=O)CCCOc2ccc3[nH]c4nc(O)nc-4cc3c2)CC1.Cl | > 10000 | 27 |  |  |  | 
36 | Cl.O=S(=O)(CCCOc1ccc2[nH]c3nc(O)nc-3cc2c1)N1CCN(CCC2CCCCC2)CC1 | < 5000 | 2040 |  |  |  | 
37 | Cl.O=C(NCCCOc1ccc2[nH]c3nc(O)nc-3cc2c1)N1CCN(Cc2ccc(F)cc2)CC1 | > 20000 | 350 | 1.08 | 50 | 70 | 2.78
38 | CCOC(=O)N1CCC(S(=O)(=O)CCCCOc2ccc3[nH]c4nc(O)nc-4cc3c2)CC1 | < 1000 | 410 |  |  |  | 
39 | CC(C)CN1CCC(n2nnnc2CCCOc2ccc3[nH]c4nc(O)nc-4cc3c2)CC1.Cl | > 10000 | 9.4 |  |  |  | 
40 | Cl.O=S(=O)(CCCOc1ccc2[nH]c3nc(O)nc-3cc2c1)C1CCNCC1 | > 10000 | > 66000 |  |  |  | 

Row | SMILES | solubility [1] [µg/mL] | IC50 (Homo sapiens [2]) [nM] | half-life [3] [h] | IC50 (Homo sapiens [4]) [nM] | metabolised at 2 h, 10 ug/ml [5] [%] | IC50 (Phosphodiesterase 3) [nM]
41 | Cl.O=S(=O)(CCCOc1ccc2[nH]c3nc(O)nc-3cc2c1)C1CCN(CCC2CCCCC2)CC1 | < 5000 | 48 |  |  |  | 
42 | Cl.O=S(=O)(CCCCOc1ccc2[nH]c3nc(O)nc-3cc2c1)C1CCN(CC2CCCCC2)CC1 | 2000 | 30 |  |  |  | 
43 | Cl.O=S(=O)(CCCOc1ccc2[nH]c3nc(O)nc-3cc2c1)C1CCN(CC2CCCCC2)CC1 | > 10000 | 30 | 7.55 | 8.4 | 15.2 | 1.13
44 | Cl.Oc1nc2cc3cc(OCCCCc4nnnn4C4CCNCC4)ccc3[nH]c-2n1 | 5000 | 5330 |  |  |  | 
45 | Cl.Oc1nc2cc3cc(OCCCc4nnnn4C4CCN(CC5CCCC5)CC4)ccc3[nH]c-2n1 | 3000 | 9 |  |  |  | 
46 | Cl.O=S(=O)(CCCOc1ccc2[nH]c3nc(O)nc-3cc2c1)N1CCN(CC2CCCCC2)CC1 | > 20000 | 110 | 2.02 | 60 | 49.4 | 2.56
47 | Cl.O=S(=O)(CCCOc1ccc2[nH]c3nc(O)nc-3cc2c1)C1CCN(Cc2cccc(C(F)(F)F)c2)CC1 | < 5000 | 38 |  |  |  | 
48 | Cl.O=S(=O)(CCCCOc1ccc2[nH]c3nc(O)nc-3cc2c1)C1CCNCC1 | > 10000 | 14800 |  |  |  | 
49 | Cl.O=C(NCCCOc1ccc2[nH]c3nc(O)nc-3cc2c1)N1CCNCC1 | > 20000 | 8150 |  |  |  | 
50 | CC(C)CN1CCN(C(=O)NCCCOc2ccc3[nH]c4nc(O)nc-4cc3c2)CC1.Cl | > 20000 | 180 |  |  |  | 
51 | Cl.O=C(NCCCOc1ccc2[nH]c3nc(O)nc-3cc2c1)N1CCN(c2ncccn2)CC1 | 100 | 320 |  |  |  | 
52 | CCOC(=O)N1CCC(S(=O)(=O)CCCOc2ccc3[nH]c4nc(O)nc-4cc3c2)CC1 | < 1000 | 650 |  |  |  | 
53 | CCCC(CCC)CN1CCC(S(=O)(=O)CCCOc2ccc3[nH]c4nc(O)nc-4cc3c2)CC1.Cl | 1000 | 230 |  |  |  | 
54 | Cl.Oc1nc2cc3cc(OCCCCc4nnnn4C4CCN(Cc5ccc(F)cc5)CC4)ccc3[nH]c-2n1 | > 5000 | 51 |  |  |  | 
55 | Cl.O=S(=O)(CCCOc1ccc2[nH]c3nc(O)nc-3cc2c1)N1CCN(Cc2cccc(C(F)(F)F)c2)CC1 | 2000 | 320 |  |  |  | 
56 | Cl.O=C(NCCCOc1ccc2[nH]c3nc(O)nc-3cc2c1)N1CCN(Cc2cccs2)CC1 | > 10000 | 160 |  |  |  | 
57 | Cl.Cl.O=S(=O)(CCCOc1ccc2[nH]c3nc(O)nc-3cc2c1)N1CCN(Cc2ccc(Cl)cc2)CC1 | > 20000 | 530 |  |  |  | 
58 | Cl.O=S(=O)(CCCCOc1ccc2[nH]c3nc(O)nc-3cc2c1)C1CCN(Cc2ccccc2)CC1 | 5000 | 42 |  |  |  | 
